Consider 37 variants from the RNAGym collection of RNA variant scans (doi:10.1126/science.aae0568).

B1: tRNA (parent)
chain: GUUCCGUUGGCGUAAUGGUAACGCGUCUCCCUCCUAAGGAGAAGACUGCGGGUUCGAGUCCCGUACGGAACG

Fewer inactive variants are shown than the library holds.

Variants of B1 are the subject of this data set. The experiment in a line: yeast fitness relative to wild type (ratio to wild type); higher = fitter; tRNA-Arg(CCU), competitive growth, 37 C, YPD. In a few lines:
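Start and end populations of a pooled competition were compared by 100-nucleotide paired-end sequencing of gene amplicons. The Saccharomyces cerevisiae strains carried tRNA-Arg(CCU) gene variants at the native genomic locus, synthesised with a 3% per-site mutation rate at 69 sites, and competed in YPD at 37°C for 24 hours in six parallel replicates. Darwinian fitness relative to wild type was based on the change in genotype frequencies. Genotypes required ≥ 100 starting reads, and estimates < 0.5 were set to 0.5.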
With GUUGCGUUCGCGUAAUGGUAACGCGUCUCCCUCAUAAGGCGAAGACUGCGGGUUCGAGUCCCGUACGGAACG [C4G G9C C34A A40C], the yeast fitness was determined as 0.538.

As to GUUCCGUUGGCGUAAUGGUACCGCGUCUCCCUCCUAAGGAGAAGACUGCGGGUUCGAGUCCCGUACGAAACG [A21C G68A], the yeast fitness worked out at 0.799.

As to GGUACGUUGGCGUAAUGGUAAUGCGUCGCCCUCCUAAGGAGUAGACUGCGGGUUCGAGUCCUGUACGGAUCG [U2G C4A C22U U28G A42U C62U A70U], the yeast fitness was no more than 0.5.

On to GUUCCCUAGGCGUAAUGGUAACGCGUCUCCCUCCUAAGGAGAAGUCUGCGGGCUCGAGUCCCGUACAGCACG [G6C U8A A45U U53C G67A A69C], for which the yeast fitness was found to be 0.775.

Regarding GUUCCGUUGGCGUAAUGGUAACGCGUCUCCCUCCUAAGGGGAAGACUGCGGGAUCGAGUCCCAUACGGAACG [A40G U53A G63A], the yeast fitness is no more than 0.5.

As for GUUCCGUUGGCGUAAUGGUAACGCGUCUCCCUCCUAAGGAGAGGACUGCGGGCUCGAGUCCCGUACGGAACG [A43G U53C], the yeast fitness worked out at 0.84.

Consider GUUCCGUUGGCGUAAUGGUAACGCGUCUCCCUCCAAAGGAGAAGACUGCGGGUUCGCGUCCUGUACGGAACG [U35A A57C C62U], for which the yeast fitness is no more than 0.5.

Turning to GUUCCGUAGGCCUAAUGGUACCGCGUGUCCUUCCUAAGGAGAAGACUGCGGAUUCGAGUCCCGUACGGAACG [U8A G12C A21C C27G C31U G52A], the yeast fitness was 0.59.

Consider GUUUCGUUGGCGCAAUGGUAACGCAUCUCCCUCCUAAGGAGAAGACUGCGGGUUCGAGUACUGUACGGAACG [C4U U13C G25A C60A C62U], for which the yeast fitness was no more than 0.5.

In the case of GUUCCGUUGGCGUAAUGGUAACGCGUCUCCCUCCUAAGGAGAGGACUGCGGGUUCGAGCCCCGUACGGAACG [A43G U59C], the yeast fitness is 0.863.

Consider GGUCCGUUGGCGUAAUGGUCACGCGUUUCCCUCCUAAGGAGAAGAAUGCGGGUUCGAGUCCCGUACGGAACG [U2G A20C C27U C46A], for which the yeast fitness came to 0.614.

Turning to GUUCGGUUGGCGUAAUGGUAACGCGUCUCCCUCCUUAGGAGAAGACUGCGGGUUCGAGUCUCGUACGGAACG [C5G A36U C61U], the yeast fitness is no more than 0.5.

Turning to GUUCCGUUGGCGUAAUGGUAACGCGUCUGCCUCCUAAGGAAAAGACUGCGGGUUCGAGUCUCGUACGGAACG [C29G G41A C61U], the yeast fitness amounted to 0.531.

GCUCCGUUGGCGUAAUGGAAACGCGUCUCCCUCCUAAGGAGAAGACUGCGGGUUCGAGUCCCGUACGGAACG [U2C U19A]: the yeast fitness was determined as 0.845.

For the variant GCUCCGUUGGCGUAAUGGUAACGCGUCUCCCUCCUAAGGAGAAGACUGCGGGUUCGUGUCCCGUACCGAACG [U2C A57U G67C], the yeast fitness stood at 0.562.

In the case of GUUCCGUUAGCGUAGUGGUAACGCGUCUCCCUCCUAAGGAGAAGACUGCGGGUUCGAGUCCCGUACGGAACG [G9A A15G], the yeast fitness was 0.884.

Take GUUCCGUUAGCGUAAUGGGAACGCGUCUCCGUCCUAAGGAGAAGACUGCGGGUUCGAGUCCCGUACGGAACG [G9A U19G C31G]: the yeast fitness was no more than 0.5.

GUUCCGUUGGCGUAAUGGUAACGCGUCACCCUCCUAUGGAGAAGACUGCGGGUUCGAGUCCCGUACGGCACG [U28A A37U A69C]: the yeast fitness was no more than 0.5.

On to GUUCCGUUGGCGUAAUGAUAACGCGUAUCCCUCCUAAGGAGAAGACUGCGGGUUCGAGUCCCGUACGCAACG [G18A C27A G68C], for which the yeast fitness is no more than 0.5.

Regarding GUUCCGUUGGCGUAAUGGCAUCGCGUCUCCCUCCUAAGGAGAAGACUGCGGGUUCGAGUCCCGUACGGAACG [U19C A21U], the yeast fitness was found to be 0.846.

Turning to GUUCAGUUGGCGUGAUGGUAACGAGUCUCCCCCCUAAGGAGAAGACUGCGGGUUCGAGUCCCGUACGGAACG [C5A A14G C24A U32C], the yeast fitness was no more than 0.5.

Turning to GUUCCGGUGGCGUAAUGGUAACGCGUCUCUCUCCUAAAGAGAAGACUGCAGGUUCGAGCCCCGUACGGAACG [U7G C30U G38A G50A U59C], the yeast fitness was no more than 0.5.

As for GUUCCGUUGGCGUAAUGGUAAUGCGUAUCCCUCCUAAGGAGAAGACUGCGGGUUCGAAUCCCGUACGGAACG [C22U C27A G58A], the yeast fitness came out at 0.568.

GUUCCGUUGGCGUAAUGGUAACGCGUCUCCCUCCUAAGGAGAUGACUACGGGUUCGAGUCGCGUACGGACCG [A43U G48A C61G A70C]: the yeast fitness is no more than 0.5.

Regarding GUUCCGUUGGCAUAAUGGUAACGCGUCUCCCUUCUCAGGAGAAGACUGCGGGUUCGAGUCCCGUACGGAACG [G12A C33U A36C], the yeast fitness was 0.563.

For GUUCCGUUGGCGUAAUGGUAACGCGUCUCCCUCCUAAGGAGAAGACUGCGGGUUGGAGUGCCGUACGGAACG [C55G C60G], the yeast fitness was no more than 0.5.

Turning to GUUCCGGGGGCGUACUGGUAACGCGUCUCCCUCCUAAGGAGAAGACUGCGGGUUCGAGUCCCGUACGGAACG [U7G U8G A15C], the yeast fitness came out at 0.543.

In the case of GUUCCGUUGGCGUAAUGGUAACGCGUCUCCCUCCUAAGGACAAGACUGCGGGUUCGAGUUCCGGACGGAACG [G41C C60U U64G], the yeast fitness is no more than 0.5.

With GUUCAGUUGGUGGAAUGGUAACGCGUCUGCCUACUAAGGAGAAGACUGCGGGUUCGAGACCCGUACGGAACG [C5A C11U U13G C29G C33A U59A], the yeast fitness is no more than 0.5.

As for GUUCCGUUGGCGUAAUGGUAACGCGUCUACCUCCUCAGGAGAAGACUGCGAGCUCGAGUCCCGCUCGGAACG [C29A A36C G51A U53C U64C A65U], the yeast fitness was no more than 0.5.

Take GUUGCAUUGGCGUAAUGGUAACGCGUCUCCCUCCUAAGGAGAAGACGGCGGGUUCGAGUCCCGUACGGAACG [C4G G6A U47G]: the yeast fitness is no more than 0.5.

For the variant GUUCCGUUGGCGUAUUAGUAACGCGUCUCCCUCGUAAGGAGAAGAAUGCGGGUUCGAGUCCCGUACGGAACG [A15U G17A C34G C46A], the yeast fitness was 0.569.

GUUCCGUUGGCGUAAUGGUAAUGCAUCUCCCUCCUAAGGAGAAGACUGCGGGUCCGAGUCCCGUUCGGAACG [C22U G25A U54C A65U]: the yeast fitness turned out to be 0.555.

Take GUUGCGUUAGCGUAAUGGUAACGCGUCUCCCUCCUAAGGAGAAGACUGAGGGUUUGAGUCCCGUACGGAACG [C4G G9A C49A C55U]: the yeast fitness was no more than 0.5.

With GUUCCGUUGGCGUAAUGGUAACGCGUCUGCCUCCUAAGGCGCAGACUGCGGGUUCGAGUCCCGUCCGGAACG [C29G A40C A42C A65C], the yeast fitness turned out to be 0.565.

Turning to GUUCCGUUGGCGUAGUGGUAACGCGUCUCGCUCCUAAGGAGAAGACUGGGGGUUCGAGUCCCGUUCGGAACG [A15G C30G C49G A65U], the yeast fitness is no more than 0.5.

As for GUUCUGUUGGCGUAAUGGUAACGCGUCUCCCUCCAGAGGAGAAGACUGCGGGUUCGAGUCCCGUACGGAACG [C5U U35A A36G], the yeast fitness amounted to 0.673.
